Assay results of several laboratories.
Each line is one published result; the experiments were not run side by side.
Observed: cell growth or viability

CCCON(Cc1ccc(C(=O)NO)cc1)C(=O)Nc1ccccc1  IC50 (SUP-B15; ATP luminescence; 72 h): 6.78 µM
Cc1cc(C)cc(COc2cc3c(cc2OCc2cc(C)cc(C)c2)[C@H]2C[C@](O)(Cc4cn(Cc5ccc(-c6ccccc6)cc5)nn4)C[C@H](C)N2CC3)c1  IC50 (GES1; MTT; 48 h): 2.22 µM
NCCCOc1cc(NC(=O)c2cc(OCCN)cc(C(=O)Nc3cc(OCCCN)c4ccccc4n3)n2)nc2ccccc12  IC50 (HT-1080; ATP luminescence; 72 h): 6.8 µM
O=C(O)c1ccc(NC(=O)c2cc3cc(Cl)ccc3[nH]2)cc1  IC50 (T24; MTT): 15 µM
CC(C)C[C@H](NC(=O)[C@H](Cc1ccccc1)NC(=O)c1cnccn1)B(O)O  IC50 (HT-1080; ATP luminescence): 0.013 µM
COc1c(C)c(OS(=O)(=O)c2ccc3ccccc3c2)c(C)c(OS(=O)(=O)c2ccc3ccccc3c2)c1C(=O)/C=C/c1ccccc1  IC50 (SH-SY5Y; SRB; 72 h): > 50 µM
C=CC(=O)Nc1ccc(CCn2cc(C[C@@]3(O)C[C@@H]4c5cc(OCc6cc(C)cc(C)c6)c(OCc6cc(C)cc(C)c6)cc5CCN4[C@@H](C)C3)nn2)cc1  IC50 (GES1; MTT; 48 h): 0.73 µM
COc1cc(C(=O)Nc2cc(OCCN3CCCC3)c3ccccc3n2)nc(C(=O)Nc2cc(OCCN3CCCC3)c3ccccc3n2)c1  IC50 (HT-1080; ATP luminescence; 72 h): 1.5 µM
O=C(NCc1ccc(CO)cc1)c1c[nH]c2ccc(Cl)cc12  IC50 (T24; MTT): 17 µM
CCN1CCN(c2ccc(Nc3cc(N(C)C(=O)Nc4c(Cl)c(OC)cc(OC)c4Cl)ncn3)cc2)CC1  IC50 (SNU-16; ATP luminescence; 96 h): 0.00931 µM
Clc1ccc2c(NCCNCc3ccccn3)ccnc2c1  IC50 (CHO; MTT): 144 µM
CCCCN(Cc1ccc(C(=O)NO)cc1)C(=O)Nc1ccccc1  IC50 (SUP-B15; ATP luminescence; 72 h): 8.66 µM
CC(=O)O[C@@]12CO[C@@H]1C[C@H](O)[C@@]1(C)C(=O)[C@H](O)C3=C(C)[C@@H](OC(=O)[C@H](O)[C@@H](NC(=O)OC(C)(C)C)c4ccccc4)C[C@@](O)([C@@H](OC(=O)c4ccccc4)[C@H]21)C3(C)C  IC50 (HCC1937; ATP luminescence; 72 h): > 2.5 µM
C[C@H](NC(=O)c1cccc2ccccc12)C(=O)Nc1ccccc1Oc1ccccc1  IC50 (SH-SY5Y): 4 µM
C=C(C)C(=O)Nc1ccc(-c2c(-c3ccc(Oc4nccc(C)n4)c(F)c3)c3c(N)ncnc3n2C)cc1  IC50 (NCI-H716; ATP luminescence; 96 h): 0.00209 µM
O=C(Nc1cc(OCCN2CCCC2)c2ccccc2n1)c1cc(OCCN2CCCC2)cc(C(=O)Nc2cc(OCCN3CCCC3)c3ccccc3n2)n1  IC50 (HT-1080; ATP luminescence; 72 h): 2.2 µM
Clc1ccc2c(NCCN(Cc3ccccn3)Cc3ccccn3)ccnc2c1  IC50 (CHO; MTT): > 240 µM
COc1cc(Nc2nccc(-c3cnn4nc(OC)ccc34)n2)cc(C(F)(F)F)c1  IC50 (A 172; ATP luminescence): 0.43 µM
CN1/C(=N/c2ccc(Cl)cc2)c2cc(C(N)=O)nc3c(N)c(Cl)c(N)c1c23  IC50 (HCC4017): 22.9 µM
COc1cccc2c1C(=O)c1c(O)c3c(c(O)c1C2=O)C[C@@](O)(C(=O)CO)C[C@@H]3O[C@H]1C[C@H](N)[C@H](O)[C@H](C)O1  IC50 (BHK; SRB; 48 h): 36.4 µM
C#CCOc1cc(C(=O)Nc2cc(OCCCN)c3ccccc3n2)nc(C(=O)Nc2cc(OCCCN)c3ccccc3n2)c1  IC50 (HT-1080; ATP luminescence; 72 h): 2.6 µM
CCN1C(=O)N(c2c(F)c(OC)cc(OC)c2F)Cc2cnc3[nH]c(CN4CCOCC4)cc3c21  IC50 (NCI-H716; ATP luminescence; 96 h): 0.00171 µM
O=C1Nc2ccccc2C1=Cc1cc2ccc(Cl)cc2nc1Cl  IC50 (CHO; MTT; 72 h): 39.2 µM
NCCOc1cc(C(=O)Nc2cc(OCCN)c3ccccc3n2)nc(C(=O)Nc2cc(OCCN)c3ccccc3n2)c1  IC50 (HT-1080; ATP luminescence; 72 h): 0.6 µM
CCCCCC/N=C1\c2cc(C(N)=O)nc3c(N)c(Cl)c(N)c(c23)N1C  IC50 (HCC4017): 2.87 µM
O=C1Nc2ccccc2C1=Cc1cc2cc(Cl)ccc2nc1Cl  IC50 (CHO; MTT; 72 h): 38.5 µM
CN(C)CCOc1cc(NC(=O)c2cc(Cl)cc(C(=O)Nc3cc(OCCN(C)C)c4ccccc4n3)n2)nc2ccccc12  IC50 (HT-1080; ATP luminescence; 72 h): 2.2 µM
COc1ccc(OC)c(NC(=S)NN=Cc2ccccn2)c1  IC50 (BHK; SRB; 48 h): 111 µM
CN(C)CCCOc1cc(NC(=O)c2cc(Cl)cc(C(=O)Nc3cc(OCCCN(C)C)c4ccccc4n3)n2)nc2ccccc12  IC50 (HT-1080; ATP luminescence; 72 h): 1.8 µM
CC(C)C[C@H](NC(=O)[C@H](Cc1ccccc1)NC(=O)c1cnccn1)B(O)O  IC50 (MM.1R; ATP luminescence; 48 h): 0.0089 µM
O=C(Nc1cc(OCCN2CCCC2)c2ccccc2n1)c1cc(Cl)cc(C(=O)Nc2cc(OCCN3CCCC3)c3ccccc3n2)n1  IC50 (HT-1080; ATP luminescence; 72 h): 3.4 µM
Oc1ccccc1CN=CCNc1ccnc2cc(Cl)ccc12  IC50 (CHO; MTT): > 300 µM
